These results are taken from ChEMBL document CHEMBL3112537, “A novel series of 6-substituted 3-(pyrrolidin-1-ylmethyl)chromen-2-ones as selective monoamine oxidase (MAO) A inhibitors” (Eur J Med Chem, 2014).

pIC50: −log10 of the molar value.

Data set [1] addresses T1, Amine oxidase [flavin-containing] A (Homo sapiens, UniProt P21397).
T1 sequence (P21397 whole entry): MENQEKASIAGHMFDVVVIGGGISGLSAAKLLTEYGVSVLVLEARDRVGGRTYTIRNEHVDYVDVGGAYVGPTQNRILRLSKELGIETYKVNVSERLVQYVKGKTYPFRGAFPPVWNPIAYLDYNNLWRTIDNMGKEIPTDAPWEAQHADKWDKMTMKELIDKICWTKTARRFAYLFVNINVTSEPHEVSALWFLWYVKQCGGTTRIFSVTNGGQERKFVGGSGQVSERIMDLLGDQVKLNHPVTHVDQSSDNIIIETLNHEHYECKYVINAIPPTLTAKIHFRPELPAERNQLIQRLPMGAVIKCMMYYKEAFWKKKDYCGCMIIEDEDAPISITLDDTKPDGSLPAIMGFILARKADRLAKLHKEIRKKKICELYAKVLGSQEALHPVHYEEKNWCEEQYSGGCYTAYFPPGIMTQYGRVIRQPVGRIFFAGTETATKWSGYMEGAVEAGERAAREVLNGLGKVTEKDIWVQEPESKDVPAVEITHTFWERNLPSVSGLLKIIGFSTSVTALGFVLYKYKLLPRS
Kind of data set: Inhibition of MAO-A (unknown origin).

For data set [2], the target named is T2, Amine oxidase [flavin-containing] B (Homo sapiens, UniProt P27338).
T2 sequence (P27338 whole entry): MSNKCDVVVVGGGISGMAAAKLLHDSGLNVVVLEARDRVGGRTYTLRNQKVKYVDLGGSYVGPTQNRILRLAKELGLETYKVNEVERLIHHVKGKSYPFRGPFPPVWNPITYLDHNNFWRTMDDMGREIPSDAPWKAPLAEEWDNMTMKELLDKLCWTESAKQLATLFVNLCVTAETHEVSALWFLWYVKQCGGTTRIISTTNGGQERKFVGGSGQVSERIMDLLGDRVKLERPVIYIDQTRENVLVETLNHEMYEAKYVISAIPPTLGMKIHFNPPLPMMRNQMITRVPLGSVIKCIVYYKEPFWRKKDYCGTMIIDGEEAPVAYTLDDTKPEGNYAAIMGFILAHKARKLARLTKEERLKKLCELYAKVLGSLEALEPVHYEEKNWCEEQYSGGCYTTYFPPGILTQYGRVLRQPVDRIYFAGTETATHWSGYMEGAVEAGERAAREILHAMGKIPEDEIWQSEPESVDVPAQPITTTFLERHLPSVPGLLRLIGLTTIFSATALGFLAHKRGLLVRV
Kind of data set: Inhibition of MAO-B (unknown origin).

Data set [3] addresses T1, Amine oxidase [flavin-containing] A. Kind of data set: Inhibition of human recombinant MAO-A assessed as kynuramine oxidation to 4-hydroxyquinoline after 40 mins by LC-MS/MS analysis. A digest of the protocol:
(§1)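 Human MAO A and MAO B inhibition using kynuramine as a mixed substrate for both isoforms. IC50 is given as the mean ± SE of duplicate determinations.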

The target in data set [4] is T2, Amine oxidase [flavin-containing] B. Kind of data set: Inhibition of human recombinant MAO-B assessed as kynuramine oxidation to 4-hydroxyquinoline after 40 mins by LC-MS/MS analysis. The gist of the method:
as §1

Data set [5] relates to Rattus norvegicus. Kind of data set: In vivo inhibition of MAO-A in Sprague-Dawley rat assessed as 3-methoxytyramine level in brain striatum at 80 umol/kg, sc after 1 hr by HPLC/EC analysis relative to control. It is filed as functional. Also noted: scale not given: the % may be the effect or the level left. A digest of the protocol: (§2)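 Freely moving rats dosed subcutaneously and sacrificed 1 h later. Striatal DOPAC, 3-MT and 5-HIAA were measured post mortem and expressed as % of saline control (n = 4). Significance was by Student's t-test, P < 0.05.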

Data set [6] concerns Rattus norvegicus. Kind of data set: In vivo inhibition of MAO-A in Sprague-Dawley rat assessed as 3,4-dihydroxyphenylacetic acid level in brain striatum at 80 umol/kg, sc after 1 hr by HPLC/EC analysis relative to control. It is filed as functional. Also noted: scale not given: the % may be the effect or the level left. The gist of the method: as §2
The subject of data set [7] is Rattus norvegicus. Kind of data set: In vivo inhibition of MAO-A in Sprague-Dawley rat assessed as 5-hydroxyindoleacetic acid in brain striatum at 80 umol/kg, sc after 1 hr by HPLC/EC analysis relative to control. It is filed as functional. Also on record: scale not given: the % may be the effect or the level left. A digest of the protocol: as §2
For data set [8], the system named is Rattus norvegicus. Kind of data set: In vivo inhibition of MAO-A in Sprague-Dawley rat assessed as 5-hydroxyindoleacetic acid in brain striatum at 37 umol/kg, sc after 1 hr by HPLC/EC analysis relative to control. It is filed as functional. Also on record: scale not given: the % may be the effect or the level left. The gist of the method:
as §2

Data set [9] concerns Rattus norvegicus. Kind of data set: In vivo inhibition of MAO-A in Sprague-Dawley rat assessed as 3-methoxytyramine level in brain striatum at 37 umol/kg, sc after 1 hr by HPLC/EC analysis relative to control. It is filed as functional. Also noted: scale not given: the % may be the effect or the level left. A digest of the protocol:
as §2

Data set [10] has as its system Rattus norvegicus. Kind of data set: In vivo inhibition of MAO-A in Sprague-Dawley rat assessed as 3,4-dihydroxyphenylacetic acid level in brain striatum at 37 umol/kg, sc after 1 hr by HPLC/EC analysis relative to control. Type of data set: functional. Also noted: scale not given: the % may be the effect or the level left. A digest of the protocol:
as §2

Data set [11] concerns Rattus norvegicus. Kind of data set: In vivo inhibition of MAO-A in Sprague-Dawley rat assessed as 3-methoxytyramine level in brain striatum at 86 umol/kg, sc after 1 hr by HPLC/EC analysis relative to control. Type of data set: functional. Also noted: scale not given: the % may be the effect or the level left. The gist of the method: as §2
The subject of data set [12] is Rattus norvegicus. Kind of data set: In vivo inhibition of MAO-A in Sprague-Dawley rat assessed as 5-hydroxyindoleacetic acid in brain striatum at 86 umol/kg, sc after 1 hr by HPLC/EC analysis relative to control. It is filed as functional. Also noted: scale not given: the % may be the effect or the level left. The gist of the method:
as §2

A further data set deals with D(2) dopamine receptor (Homo sapiens, UniProt P14416). Kind of data set: Antagonist activity at dopamine D2 receptor (unknown origin) expressed in HEK cells co-expressing Gqi5 assessed as inhibition of dopamine-induced effect by FLIPR assay. Type of data set: cell-based, HEK293.
D(2) dopamine receptor, sequence (P14416 whole entry): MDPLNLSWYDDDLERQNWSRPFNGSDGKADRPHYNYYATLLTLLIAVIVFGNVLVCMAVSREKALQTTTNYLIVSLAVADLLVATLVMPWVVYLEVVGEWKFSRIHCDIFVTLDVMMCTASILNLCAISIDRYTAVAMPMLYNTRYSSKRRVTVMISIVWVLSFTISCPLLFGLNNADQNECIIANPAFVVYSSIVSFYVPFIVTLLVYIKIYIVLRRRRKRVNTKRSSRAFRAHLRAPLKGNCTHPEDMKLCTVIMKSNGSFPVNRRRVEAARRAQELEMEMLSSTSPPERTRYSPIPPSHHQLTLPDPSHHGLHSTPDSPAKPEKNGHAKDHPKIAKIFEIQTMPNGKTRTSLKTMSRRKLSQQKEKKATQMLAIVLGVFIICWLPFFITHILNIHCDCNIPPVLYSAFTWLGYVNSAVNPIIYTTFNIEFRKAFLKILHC
The nature of data set [13]: Metabolic stability in rat liver microsomes assessed as compound remaining at 5 uM after 60 mins by LC-MS/MS analysis. Type of data set: ADME. The settings on record: read-out: Stability. The gist of the method:
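Incubation with rat liver microsomes, read as % of compound remaining after 60 min.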
On the technique in general: Liver microsomes are vesicles of endoplasmic reticulum, rich in cytochrome P450 enzymes.

Data set [14] deals with Rattus norvegicus. Kind of data set: In vivo inhibition of MAO-A in Sprague-Dawley rat assessed as 3,4-dihydroxyphenylacetic acid level in brain striatum at 86 umol/kg, sc after 1 hr by HPLC/EC analysis relative to control. It is filed as functional. Also on record: scale not given: the % may be the effect or the level left. The gist of the method: as §2

Consider `O=C(O)c1cc2cc([N+](=O)[O-])ccc2oc1=O`, for which the pIC50 is 7.17 in data set [1] and 7.71 in data set [2].

Turning to `O=c1oc2ccc(O)cc2cc1CN1CCCC1`, the negative-log IC50 (pIC50) in [3] was 5.84; in data set [4], < 4.00. Moreover, the Activity is on record as 126% with Rattus norvegicus [5], 47% in the data set with Rattus norvegicus [6] and 86% in the data set on Rattus norvegicus [7].

For `O=C(NCCN1CCOCC1)c1ccc(Cl)cc1` [MOCLOBEMIDE], the Activity in the data set with Rattus norvegicus [8] came out at 80%; with Rattus norvegicus [9], 398%; in the data set on Rattus norvegicus [10] it was 18%.

As for `Nc1ccc2oc(=O)c(CN3CCCC3)cc2c1`, the Activity in the data set on Rattus norvegicus [11] is given as 170%; with Rattus norvegicus [12], 72%; with Rattus norvegicus [14], 45%. The pIC50 in data set [3] was 5.42; in data set [4], < 4.00; at D(2) dopamine receptor it was 4.79. Further, the remaining at 1 h, 5 µM in data set [13] worked out at 80%.

As usually defined, the pIC50 is the IC50 on a negative log10 scale, so that one unit is a factor of ten.
